{"source": "ChEMBL document CHEMBL4196181", "about": "“Flabellipparicine, a Flabelliformide-Apparicine-Type Bisindole Alkaloid from Tabernaemontana divaricata” (J Nat Prod, 2018)", "key": {"A549": {"tested_on": "A549", "assay": "Cytotoxicity against human A549 cells after 72 hrs by sulforhodamine B assay", "assay_type": "functional, cell-based", "settings": "for pIC50: A549, 72 h", "in_short": "(§1)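 Antiproliferative test on MCF-7 human breast adenocarcinoma and A-549 human lung carcinoma cells. SN38 (7-ethyl-10-hydroxycamptothecin) served as positive control. IC50 is the concentration giving 50% inhibition of cell growth, calculated by a literature procedure.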"}, "MCF7": {"tested_on": "MCF7", "assay": "Cytotoxicity against human MCF7 cells after 72 hrs by sulforhodamine B assay", "assay_type": "functional, cell-based", "settings": "for pIC50: MCF7, 72 h", "in_short": "as §1"}}, "note": "pIC50: −log10 of the molar value. Activity calls are given as the source filed them. The rule behind the calls is not given here.", "data": [{"smiles": "C/C=C1/CN2CC[C@@H]1[C@@]1(C[C@H]3C[C@@H]4/C(=C\\Cc5c3n1c1ccccc51)C(=O)N(C)C[C@@H]4CC)c1[nH]c3ccccc3c1C2", "values": [{"measurement": "pIC50", "setting": "A549", "result": 5.12}, {"measurement": "pIC50", "setting": "MCF7", "result": "< 5.00"}]}, {"smiles": "CC[C@@H]1CN(C)[C@@H]2Cc3c([nH]c4ccccc34)[C@H](c3ccc4c(c3)N=C3[C@@H]5C[C@H]6C[C@H](CC)[C@@H]5N(CC[C@@]34O)C6)C[C@H]1[C@H]2C(=O)OC", "values": [{"measurement": "pIC50", "setting": "A549", "result": "< 5.00"}, {"measurement": "pIC50", "setting": "MCF7", "result": 5.89}]}, {"smiles": "C/C=C1/CN2CC[C@@H]1/C(=C\\[C@@H]1C[C@@H]3/C(=C\\C)CN(C)[C@H](Cc4c1[nH]c1ccccc41)[C@@H]3C(=O)OC)c1[nH]c3ccccc3c1C2", "values": [{"measurement": "pIC50", "setting": "A549", "result": 5.40}, {"measurement": "pIC50", "setting": "MCF7", "result": 5.89}]}, {"smiles": "CC[C@H]1CN2CCc3cc(OC)c(OC)cc3[C@@H]2C[C@@H]1C[C@H]1NCCc2c1[nH]c1ccccc21", "values": [{"measurement": "pIC50", "setting": "A549", "result": 7.05}, {"measurement": "pIC50", "setting": "MCF7", "result": 8.70}]}, {"smiles": "C/C=C1/CN2CC[C@@H]1/C(=C\\[C@@H]1C[C@@H]3[C@H](CC)CN(C)[C@H](Cc4c1[nH]c1ccccc41)[C@@H]3C(=O)OC)c1[nH]c3ccccc3c1C2", "values": [{"measurement": "pIC50", "setting": "A549", "result": 5.09}, {"measurement": "pIC50", "setting": "MCF7", "result": 6.10}]}, {"smiles": "C/C=C1/C[N+]2(C)[C@@H]3Cc4c([nH]c5ccccc45)[C@]2(c2ccc4c5c([nH]c4c2)[C@@H]2C[C@H]4C[C@H](CC)[C@@H]2N(CC5)C4)C[C@H]1[C@H]3C(=O)OC", "values": [{"measurement": "pIC50", "setting": "A549", "result": 5.49}, {"measurement": "pIC50", "setting": "MCF7", "result": 5.89}]}, {"smiles": "CC[C@@H]1CN(C)[C@@H]2Cc3c([nH]c4ccccc34)[C@H](c3ccc4c5c([nH]c4c3)[C@]3(C(=O)OC)C[C@H]4C[C@H](CC)[C@@H]3N(CC5)C4)C[C@H]1[C@H]2C(=O)OC", "values": [{"measurement": "pIC50", "setting": "A549", "result": "< 5.00"}, {"measurement": "pIC50", "setting": "MCF7", "result": 5.27}]}, {"smiles": "C/C=C1/C[N+]2(C)[C@@H]3Cc4c([nH]c5ccccc45)[C@]2(c2ccc4c5c([nH]c4c2)[C@]2(C(=O)OC)C[C@H]4C[C@H](CC)[C@@H]2N(CC5)C4)C[C@H]1[C@H]3C(=O)OC", "values": [{"measurement": "pIC50", "setting": "A549", "result": 5.92}, {"measurement": "pIC50", "setting": "MCF7", "result": 5.14}]}, {"smiles": "CC[C@H]1[C@@H]2CCN3CC[C@@]4(C(=C2C(=O)OC)Nc2ccccc24)[C@@H]13", "values": [{"measurement": "Activity", "setting": "A549", "result": "inactive"}, {"measurement": "Activity", "setting": "MCF7", "result": "inactive"}]}, {"smiles": "CCc1c2c(nc3ccc(O)cc13)-c1cc3c(c(=O)n1C2)COC(=O)[C@]3(O)CC", "note": "[7-ETHYL-10-HYDROXYCAMPTOTHECIN]", "values": [{"measurement": "pIC50", "setting": "A549", "result": 6.70}, {"measurement": "pIC50", "setting": "MCF7", "result": "> 10.00"}]}, {"smiles": "C=C1c2[nH]c3ccccc3c2CN2CC[C@H]1/C(=C\\C)C2", "values": [{"measurement": "Activity", "setting": "A549", "result": "inactive"}, {"measurement": "Activity", "setting": "MCF7", "result": "inactive"}]}, {"smiles": "CC[C@@H]1CN(C)[C@@H]2Cc3c([nH]c4ccccc34)[C@H](c3ccc4c5c([nH]c4c3)[C@]3(C(=O)OC)C[C@H]4C[C@H](CC)[C@@H]3N(CC5)[C@H]4CC(C)=O)C[C@H]1[C@H]2C(=O)OC", "values": [{"measurement": "pIC50", "setting": "A549", "result": 5.92}, {"measurement": "pIC50", "setting": "MCF7", "result": 5.89}]}, {"smiles": "CCC1C[C@@H]2C[C@@]3(C(=O)OC)C4=Nc5ccccc5[C@@]4(O)CCN([C@@H]13)[C@H]2CC(C)=O", "note": "(stereo partly specified)", "values": [{"measurement": "Activity", "setting": "A549", "result": "inactive"}, {"measurement": "Activity", "setting": "MCF7", "result": "inactive"}]}]}
